Rows were chosen to be rich in hits. Some 2.4% of all compounds tested hit in one or more screens of this group.
Jurkat NFkB inh – inhibitors of induced NF-kB luciferase reporter, primary screen, TCR NF-kB activation inhibitor project, cell-based, luminescence, uHTS. Jurkat, PMA/ionomycin-induced NF-kB luciferase reporter. inhibition, % at 4 µM. 330,000 tested, 0.53% active. AID 435003, 2010; in the data active = inhibition above about 50%
NR2E3 ag-1 – inhibitors of NR2E3-RetCOR corepressor binding, primary screen, NR2E3 agonist project, biochemical, TR-FRET, GST-NR2E3, biotin-RetCOR; Photoreceptor-specific nuclear receptor (Homo sapiens), Q9Y5X4; 1536-well; inhibition of corepressor binding, % at 4.78 µM; 320,000 tested, 0.12% active;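 active = percent inhibition above the cutoff of mean plus 3 SD of all tested compounds, set per screening campaign, cut at about 20% in these data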;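 also: 0% = DMSO wells and 100% = biotin wells as full block of FRET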
Target sequence (Q9Y5X4 whole entry, looked up): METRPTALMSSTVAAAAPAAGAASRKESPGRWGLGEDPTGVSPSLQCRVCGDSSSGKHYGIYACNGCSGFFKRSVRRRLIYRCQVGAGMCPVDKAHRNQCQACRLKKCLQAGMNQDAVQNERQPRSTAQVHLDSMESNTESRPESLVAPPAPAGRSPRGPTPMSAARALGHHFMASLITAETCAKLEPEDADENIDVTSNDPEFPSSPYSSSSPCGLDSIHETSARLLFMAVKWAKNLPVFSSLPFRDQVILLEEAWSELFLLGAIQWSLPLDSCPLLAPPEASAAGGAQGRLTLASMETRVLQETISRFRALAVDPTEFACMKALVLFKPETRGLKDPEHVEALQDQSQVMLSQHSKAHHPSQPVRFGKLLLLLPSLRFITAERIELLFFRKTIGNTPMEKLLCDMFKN
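Material: NR2E3–RetCOR corepressor complex | Quantity: 1.35 nM GST-tagged NR2E3 final | Schedule: 5 h at 4 °C | Replication: Singlicate compound wells | Reagent: RetCOR corepressor, biotinylated, 7 nM | Controls: Biotin wells as high control, 0.6% DMSO wells as low control | Signal: TR-FRET, Eu(K)-anti-GST donor, streptavidin-D2 acceptor, ex 340, em 617/671 nm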
MPTP inh – mitochondrial permeability transition pore inhibitors, primary screen, biochemical, isolated mouse mitochondria, absorbance; 360,000 tested, 1.4% active; Ca2+ swelling absorbance, 30 min; inhibition, % at 10 µM;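 active = inhibition of 50% or more, scaled per plate between neutral and stimulator controls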;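 also: 0% = DMSO wells given calcium and 100% = 1 mM EGTA wells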
697 NFkB inh – inhibitors of PMA/ionomycin-induced NF-kB reporter, 697 cells, primary screen, B-cell NF-kB inhibitor project, cell-based, luminescence, uHTS | AID 435022, 2010 | inhibition, % at 4 µM | 697 B-cell NF-kB luciferase reporter, 16 h | 330,000 tested, 0.33% active; in the data active = inhibition above about 35%
NR2E3 ag-2 – NR2E3 agonists in two-hybrid cells, primary screen, cell-based, luminescence, CHO-S, Gal4-NCOR/VP16-NR2E3 | inhibition of corepressor binding, % at 3.98 µM | 360,000 tested, 0.35% active | luciferase | Photoreceptor-specific nuclear receptor (Homo sapiens), Q9Y5X4;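 active = inhibition above the mean of all tested compounds plus 3 SD, cut at about 70% in these data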;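 also: 0% = DMSO with NR2E3 transfected cells and 100% = cells lacking NR2E3 construct; higher means lower luciferase signal from less NR2E3 corepressor binding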
aDG glyco up – activators of alpha-DG glycosylation, primary screen, uHTS, Pro5-aDG cells, AlphaScreen; activation, % at 10 µM; AID 624168, 2012; alpha-DG glycosylation AlphaScreen (IIH6); 0% Pro5, 100% B10-LARGE cell signal; 360,000 tested, 0.22% active;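 active = activation of at least 8% versus controls, or a plate z-score of at least 8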;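 also: Pro5 are CHO cells carrying HIG-tagged alpha-DG that lacks glycosylation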
Rh123 counter – fluorescence retest of MPTP screen hits in isolated mitochondria, single concentration; shares compounds with MPTP inh; membrane potential, Rhodamine 123 fluorescence; inhibition, % at 10 µM; 5,000 tested, 78% active; AID 624504, 2012; in the data active = inhibition above about 22%;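 also: 0% = DMSO vehicle and 100% = positive control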
MPTP abs DR – mitochondrial permeability transition pore inhibitors, dose response, biochemical, absorbance, uHTS hits | AID 651561, 2012 | shares compounds with MPTP inh | 780 tested, 58% active | isolated mitochondria swelling | IC50, µM; in the data active = IC50 below about 20 µM
MPTP cs DR – fluorescent counter-screen in isolated mitochondria, dose response, counter-screen for MPTP inhibitor project, biochemical, fluorescence, uHTS hits; shares compounds with MPTP inh; isolated mitochondria counterscreen, fluorescence read-out; IC50, µM; 780 tested, 49% active; in the data active = IC50 below about 80 µM
Numbers without * were called inactive; i = inactive; nt = no result given.

SMILES	Jurkat NFkB inh	NR2E3 ag-1	MPTP inh	697 NFkB inh	NR2E3 ag-2	aDG glyco up	Rh123 counter	others
C[C@@H]1CN([C@@H](C)CO)C(=O)c2cc(NS(=O)(=O)c3ccc(Cl)cc3)ccc2O[C@H]1CN(C)Cc1ccncc1	5.3	nt	0.3	-4.7	3.1	0.1	nt
C[C@H](CO)N1C[C@H](C)[C@@H](CN(C)C(=O)Nc2ccc(N3CCN(C)CC3)cc2)OCc2cnnn2CCCC1=O	nt	nt	-0.2	nt	-18.2	0.0	nt
NC(c1csc(NC(=O)Nc2ccc(OC(F)(F)F)cc2)n1)C1CCCCC1 (stereo unspecified)	nt	nt	62.5*	nt	-12.6	-0.5	87.8*
CN1NC(c2ccccc2)NN(C)C1=O	nt	nt	-0.5	nt	21.3	0.1	nt
Cc1ccccc1C[n+]1cccc2ccccc21	13.0	-2.6	-1.5	-21.7	-3.3	0.0	nt
CC1(C)SC(=S)N(NC(=O)Nc2cccc3ccccc23)C1N(O)C(=O)Nc1ccccc1 (stereo unspecified)	12.3	-2.6	94.9*	8.4	2.0	0.3	73.7*
Cc1nonc1NC(=O)CSc1nc(C23CC4CC(CC(C4)C2)C3)nc2ccccc12	-1.9	0.2	79.2*	13.6	-13.0	0.6	72.3*
CN1/C(=C/c2cc[n+](C)c3ccccc23)C=Cc2ccccc21	nt	nt	74.8*	nt	-4.4	1.1	59.1*
N#Cc1c(-c2cccnc2)c2c([nH]c1=S)CCCC2	12.2	10.2	0.2	4.0	6.4	0.1	nt
CCCC(=O)Nc1ccc(C(=O)NNC(=O)c2cccc([N+](=O)[O-])c2)cc1	8.0	3.4	-1.9	27.3	2.9	-0.3	nt
O=C(NNC(=O)c1ccc([N+](=O)[O-])o1)c1ccccc1	21.1	0.3	-1.2	7.8	34.3	1.1	nt
C=CCN(CC=C)Cc1cc(=O)oc2ccc3ccccc3c12	nt	nt	1.2	nt	-32.1	-0.2	nt
CCN1CCN(c2ccc(NC(=O)CCc3c(C)nc4c(-c5ccccc5)c(C)nn4c3C)cc2)CC1	1.6	0.0	53.9*	-21.4	-8.8	2.4	-24.6	MPTP abs DR=14.9*;MPTP cs DR=>80
COc1ccc(S(=O)(=O)N2CCCCCC2)cc1C(=O)N(CC(C)C)C1CCS(=O)(=O)C1 (stereo unspecified)	12.1	2.0	2.0	-10.0	-10.9	0.1	nt
S=C(NCc1ccncc1)NC1CCCCC1	0.7	4.5	-1.2	3.3	-5.5	0.3	nt
CCOc1ccc(Nc2c3ccccc3nc3ccccc23)cc1	11.5	1.0	95.5*	-197.8	-4.1	-0.2	85.3*
O=C(Cc1n[nH]c(=O)c2ccccc12)OCC(=O)c1ccc(F)c(F)c1	-8.5	3.1	-0.1	-14.8	6.0	0.1	nt
Cc1nc(NS(=O)(=O)c2ccc(Cl)s2)c2c3c(sc2n1)CCCC3	-3.2	1.5	84.4*	-13.9	20.2	0.0	76.6*
CC(=O)c1sc2c(c1OC(=O)c1ccc(Cl)cc1)c(=O)n(-c1ccccc1)c(=S)n2-c1ccccc1	nt	nt	0.3	nt	8.9	0.0	nt
O=C(NCCc1ccc(Cl)cc1)C1CCC(CNc2c(N3CCCCC3)c(=O)c2=O)CC1 (stereo unspecified)	-21.4	-2.2	-2.8	-12.8	-9.0	-0.3	nt
CC(C)(C)C1=CC(=O)C(=O)C(C(C)(C)C)=C1	2.1	2.5	79.7*	-1.7	-20.7	-0.4	4.4
CCOc1ccc(OCc2ccc(C(=O)N3CCCC3)o2)cc1	-14.4	0.4	-1.6	-40.9	-32.6	-0.1	nt
S=C(Nc1ccc(Oc2ccccc2)cc1)NC1CCCCC1	-0.9	1.7	80.1*	-0.3	29.0	0.6	95.1*
Fc1ccc(-n2cc(CNCCc3ccccn3)c(-c3ccccc3Cl)n2)cc1	2.4	1.2	72.2*	5.2	-26.6	0.4	0.9	MPTP abs DR=9.84*;MPTP cs DR=47.7*
Cc1c(C(=O)Nc2nnc(C(F)(F)F)s2)oc2ccccc12	-43.1	5.4	66.6*	-83.2	-47.9	0.4	8.8	MPTP abs DR=6.53*;MPTP cs DR=<2.5*
SMILES	Jurkat NFkB inh	NR2E3 ag-1	MPTP inh	697 NFkB inh	NR2E3 ag-2	aDG glyco up	Rh123 counter	others
O=C(Nc1ccc(Br)c(C(F)(F)F)c1)c1ccccc1	-32.6	0.0	99.7*	-39.7	-70.2	0.7	89.2*
S=C(NCc1ccc2c(c1)OCO2)NC1CCN(Cc2ccccc2)CC1	2.3	5.3	74.2*	-8.7	-3.5	0.3	4.5	MPTP abs DR=10.9*;MPTP cs DR=53.7*
Cc1nnc(SCC(=O)N(C2CCCCC2)C2CCS(=O)(=O)C2)n1C (stereo unspecified)	9.6	-1.0	-0.3	15.4	-21.5	-0.2	nt
COC(=O)c1cc2oc3ccccc3c2n1CC(=O)Nc1ccccc1OC	-9.6	-2.5	-0.5	18.4	3.4	-0.1	nt
O=C(NCCCN1CCCC1=O)Nc1ccc(F)c(Cl)c1	-3.4	1.8	84.2*	-10.2	-36.9	0.1	92.1*
O=c1c2c(nc3c(-c4cccc(Br)c4)c[nH]n13)CCCC2	-2.8	1.9	58.4*	-26.2	6.3	2.8	72.8*
CCc1ccc(/C=C\C(=O)N2CCc3ccccc3C2)cc1	-10.0	1.6	60.7*	12.8	-58.9	-0.2	36.4*
Clc1cccc(N/N=C(\Cc2nc3ccccc3[nH]2)c2ccccc2)c1	-25.0	-1.0	72.3*	-50.3	-80.4	0.4	69.5*
COc1ccc(-c2c(-c3ccccc3OC)oc3ccccc23)cc1F	-17.0	0.2	4.6	-3.6	-15.8	0.2	nt
CC(OCCN1CCCC1)(c1ccc(F)cc1)c1ccc(F)cc1	-13.1	-0.9	75.5*	-19.7	-13.8	0.1	-2.1	MPTP abs DR=i;MPTP cs DR=>80
CN(Cc1cn(C)nc1-c1ccc(Oc2ccccc2)cc1)Cc1cnc2ccccn12	14.0	2.0	68.8*	-36.2	27.2	0.5	56.5*
